Screens from PubChem BioAssay.
M5 PAM: human M5 muscarinic receptor positive allosteric modulators, primary screen, CHO-K1 cells, Fluo-8 calcium fluorescence; Muscarinic acetylcholine receptor M5 (Homo sapiens), P08912; CHO-K1 hM5, ACh EC20 PAM; 0% = ACh EC20, 100% = ACh EC100; activation, % at 3 µM; 0.3% of 360,000 active; AID 624038, 2012;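 active = activation above the run cutoff, the mean activation of all test compounds plus 3 SD, cut at about 18% in these data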
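System: CHO-K1 cell line with stable human muscarinic M5 receptor expression | Also added: EC20 acetylcholine as agonist stimulus | Compound: One concentration, 3 µM final (nominal) | Timing: Fluo-8 loading 80 min at 37 °C plus 30 min room temperature | Measured by: Fluo-8 calcium dye fluorescence, kinetic read | Read-out basis: % activation, ACh-normalized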
CHRM5 agonist: human M5 muscarinic receptor agonists, primary screen, CHO-K1 cells, Fluo-8 calcium fluorescence; 0.19% of 360,000 active; activation, % at 3 µM; CHO-K1 hM5 cells; 0% DMSO wells, 100% maximal acetylcholine response; Muscarinic acetylcholine receptor M5 (Homo sapiens), P08912;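 active = activation above the run's mean over test compounds plus 3 SD, cut at about 23% in these data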;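 note: signal is peak over basal fluorescence ratio across the kinetic read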
M4 antag: human M4 muscarinic receptor antagonists, primary screen, CHO cells, Fluo-8 calcium fluorescence. CHO-hM4 cells, ACh EC80. inhibition, % at 3 µM. 0.73% of 360,000 active. AID 624125, 2012;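 active = inhibition above its plate's cutoff, the mean inhibition of sample wells plus 3 SD, cut at about 27% in these data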;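 note: 0% = acetylcholine EC80 with DMSO and 100% = DMSO without agonist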
Target sequence (P08173 whole entry, looked up): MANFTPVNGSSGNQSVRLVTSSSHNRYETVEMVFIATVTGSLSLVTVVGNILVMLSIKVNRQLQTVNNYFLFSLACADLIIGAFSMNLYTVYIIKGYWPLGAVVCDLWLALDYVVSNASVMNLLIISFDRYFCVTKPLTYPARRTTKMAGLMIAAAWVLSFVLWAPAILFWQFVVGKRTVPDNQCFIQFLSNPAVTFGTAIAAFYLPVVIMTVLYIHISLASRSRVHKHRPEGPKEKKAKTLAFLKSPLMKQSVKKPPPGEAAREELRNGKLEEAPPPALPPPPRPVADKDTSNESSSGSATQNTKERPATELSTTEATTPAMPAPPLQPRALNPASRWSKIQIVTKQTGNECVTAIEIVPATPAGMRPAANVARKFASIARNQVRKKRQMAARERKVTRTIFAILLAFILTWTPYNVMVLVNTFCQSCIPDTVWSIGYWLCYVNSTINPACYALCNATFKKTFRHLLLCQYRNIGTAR
M4 PAM: human M4 muscarinic receptor positive allosteric modulators, primary screen, CHO-K1 cells, Fluo-8 calcium fluorescence | Muscarinic acetylcholine receptor M4 (Homo sapiens), P08173 | AID 624126, 2012 | 0.4% of 360,000 active | activation, % at 3 µM | CHO-K1 hM4/Gqi5, ACh EC20; 0% = ACh EC20, 100% = maximal ACh;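 active = activation above its plate's cutoff, the mean activation of sample wells plus 3 SD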
CHRM5 antagonist: human M5 muscarinic receptor antagonists, primary screen, CHO cells, Fluo-8 calcium fluorescence; CHO-hM5 cells, ACh EC80; 0.59% of 360,000 active; Muscarinic acetylcholine receptor M5 (Homo sapiens), P08912; inhibition, % at 3 µM; AID 624040, 2012;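 active = inhibition above a per-plate cutoff, the mean of that plate's test compounds plus 3 SD, cut at about 27% in these data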;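 note: 0% = acetylcholine EC80 with DMSO and 100% = DMSO without agonist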
CHRM4 agonist: human M4 muscarinic receptor agonists, primary screen, CHO-K1 cells, Fluo-8 calcium fluorescence; 0.14% of 360,000 active; Muscarinic acetylcholine receptor M4 (Homo sapiens), P08173; activation, % at 3 µM; CHO-K1 hM4/Gqi5; vehicle 0%, full acetylcholine response 100%;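 active = activation above the run mean over all test wells plus 3 SD, cut at about 32% in these data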;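 note: peak over basal fluorescence ratio per well then scaled between controls; 0% = DMSO wells and 100% = acetylcholine at EC100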
* marks the source's active call; other numbers are inactive results; . = no result given; ! = repeats disagree. Shown are actives, neighbours in structure and some others; about 1.9% of the full set was active somewhere.

SMILES	M5 PAM	CHRM5 agonist	M4 antag	M4 PAM	CHRM5 antagonist	CHRM4 agonist
COC(=O)C1=C(c2c(C)noc2C)C[C@@H]2CC[C@H]1N2C(=O)NCCOc1ccccc1	-3	-1	7	6	11	1
O=C1NC(=O)C(=Cc2ccc(-c3ccc(Cl)cc3)o2)C(=O)N1	22*	-2	-4	17	-12	1
c1ccc(C2CN3CCC2CC3)cc1 (configuration not stated)	-18	-18	11	-13	6	0
COc1cc(/C=C/[N+](=O)[O-])ccc1O	11	10	16	3	-8	2
Cc1cc(C(=O)N2CCC3(CC2)OCCO3)no1	-6	-3	2	4	0	1
O=C(Nc1ccc(C(F)(F)F)cc1)OC1CN2CCC1CC2 (configuration not stated)	-7	-16	-5	-20	6	4
COC(=O)C1=C(c2cccc(OCc3ccccc3)c2)C[C@@H]2CC[C@H]1N2C(=O)NCCc1ccc(F)cc1	-20	-8	40*	-16	4	4
CC[C@@H](CO)C1CC2NC3CC4(c5ccccc5N(C)[C@@H]24)C(O)C31 (some centres not stated)	-1	3	-5	-1	-1	1
CC(C)(O)/C=C/C(=O)C(C)(O)C1C(O)CC2(C)C3CC=C4C(C=C(O)C(=O)C4(C)C)C3(C)C(=O)CC12C (configuration not stated)	19*	4	-22	14	-6	1
Cc1cccc(C)c1-n1nnnc1C(CCc1ccccc1)N1CCC2(CC1)C(=O)NCN2c1ccccc1 (configuration not stated)	4	3	15	-3	9	0
CCOc1cccc(CNCCc2c(C)[nH]c3ccc(OC(F)(F)F)cc23)c1O	-15	24*	29*	-12	42*	43*
O=C(COc1ccc(Cl)cc1)NC1CN2CCC1CC2 (configuration not stated)	-23	-9	12	-7	38*	1
COC1/C=C/C=C(\C)Cc2cc(O)c(Cl)c(c2)N(C)C(=O)CC(OC(=O)C(C)C)C2(C)OC2C(C)C2CC1(O)NC(=O)O2 (configuration not stated)	1	8	1	0	-12	1
CN1[C@@H]2CC[C@H]1CC(OC(=O)C1C=Nc3ccccc31)C2 (some centres not stated)	-6	-1	9	-12	4	2
CCS(=O)(=O)NC(C)c1nnc2n1-c1ccc(Br)cc1C(c1ccccc1Cl)=NC2 (configuration not stated)	-1	0	1	-4	3	1
COc1ccc(CNCCc2c(C)[nH]c3ccc(OC(F)(F)F)cc23)c(OC)c1	-21	22	29*	-12	32*	40*
Oc1c(Cl)cccc1Cc1cc(Cl)cc(Cl)c1O	-24	4	10	-3	30*	10
O=C(N/N=C/c1c(O)n(C2CCCCC2)c(=S)[nH]c1=O)c1ccccc1	-3	-4	-23	0	7	-1
CN(C)c1ccc(/C=C2\C(=O)NC(=O)N(Cc3ccc(F)cc3)C2=O)cc1	-3	2	5	0	8	2
CN1C[C@H]2CON(C)[C@H]2C[C@H]1c1cccc(Br)c1	0	1	-3	0	-7	1
CCC1(CC)C(=O)N(C)C(=O)NC1=NC	5	-2	-6	4	2	1
CC[N+]12CCC(CC1)C(=C(c1ccccc1)c1ccccc1)C2	-19	-10	97*	-19	99*	0
C=CCn1c(O)c(C(C)=Nc2ccc(NC(C)=O)cc2)c(=O)[nH]c1=O	4	-1	-6	21*	-5	0
C[N+]1(C)C2CC[C@H]1CC(OC(=O)C(CO)c1ccccc1)C2 (some centres not stated)	-18	-1	99*	-18	99*	0
CC1CCCCN1CC(O)c1c[nH]c2ccccc12 (configuration not stated)	4	-4	0	3	5	1
SMILES	M5 PAM	CHRM5 agonist	M4 antag	M4 PAM	CHRM5 antagonist	CHRM4 agonist
O=C1NC(=O)N(c2cccc(Cl)c2)C(=O)/C1=C\c1ccc(Sc2nc3ccccc3[nH]2)o1	-24	36*	6	-7	18	25
COc1ccccc1N1C(=O)NC(=O)C(CCc2ccncc2)(CCc2ccncc2)C1=O	28*	3	-15	11	4	0
CCC(C)NC(=O)c1c(N)n(Cc2ccc3c(c2)OCO3)c2nc3ccccc3nc12 (configuration not stated)	19*	9	-9	5	-5	4
Clc1ccc(OCC#CCN2CCCC2)cc1	-17	-10	2	-22	31*	2
CC1(C)CC2CCC(O)C2C(CCO)N1 (configuration not stated)	0	4	8	-1	2	0
C#CCOC(=O)C1=CCCN(C)C1	-16	97*	74*	-19	97*	70*
C[N+](C)(C)CC#CCOC(=O)Nc1cccc(Cl)c1	-20	89*	6	-20	78*	44*
Cc1ccc2c(c1)N(C(=O)CCC(=O)N1CCC3(CC1)OCCO3)CCO2	-4	-3	-7	-2	10	1
C[N+]1(C)C2CC(OC(=O)C(CO)c3ccccc3)CC1C1OC12 (configuration not stated)	-18	-1	.	.	99*	.
CC=C(C)C1(CCC)C(=O)NC(=S)NC1=O	-8	3	-13	4	4	1
C[C@]12CCC(=O)CC1CCC1C2CC[C@]2(C)C(OC(=O)CCC(=O)O)CCC12 (some centres not stated)	-3	-2	6	-6	3	0
CC(C)Oc1cc(-n2c(=S)[nH]c3ccccc3c2=O)c(Cl)cc1Cl	-7	-5	-2	-11	14	3
CC[n+]1c(-c2ccccc2)c2cc(N)ccc2c2ccc(N)cc21	-2	-5	-2	-1	-8	1
